Measurements: ChEMBL document CHEMBL1145899, “Estrogenic potential of 2-alkyl-4-(thio)chromenone 6-O-sulfamates: potent inhibitors of human steroid sulfatase” (J Med Chem, 2003)

Key:
[1] = biological target: Estrogen receptor beta (Homo sapiens) (UniProt Q92731)
MCF7 [2] = assay: Stimulation of MCF-7 cell proliferation at 100 nM; type: functional, Homo sapiens
Summary of the method: (§1)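 MCF-7 cells hormone-depleted 10 days, then seeded at 20 000 cells/cm² in phenol red-free RPMI with 2.5% charcoal-stripped FCS and held 5 days. Compound (ethanol/DMSO, ≤0.1% solvent) added day 5, refreshed day 8; sulforhodamine counts days 5 and 10; triplicate wells. % stimulation = (growth vs solvent controls ×100) − 100.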

Steryl-sulfatase = biological target: T1, Steryl-sulfatase (Homo sapiens, UniProt P08842); assay: Inhibition of steroid sulfatase
T1 sequence (P08842 whole entry): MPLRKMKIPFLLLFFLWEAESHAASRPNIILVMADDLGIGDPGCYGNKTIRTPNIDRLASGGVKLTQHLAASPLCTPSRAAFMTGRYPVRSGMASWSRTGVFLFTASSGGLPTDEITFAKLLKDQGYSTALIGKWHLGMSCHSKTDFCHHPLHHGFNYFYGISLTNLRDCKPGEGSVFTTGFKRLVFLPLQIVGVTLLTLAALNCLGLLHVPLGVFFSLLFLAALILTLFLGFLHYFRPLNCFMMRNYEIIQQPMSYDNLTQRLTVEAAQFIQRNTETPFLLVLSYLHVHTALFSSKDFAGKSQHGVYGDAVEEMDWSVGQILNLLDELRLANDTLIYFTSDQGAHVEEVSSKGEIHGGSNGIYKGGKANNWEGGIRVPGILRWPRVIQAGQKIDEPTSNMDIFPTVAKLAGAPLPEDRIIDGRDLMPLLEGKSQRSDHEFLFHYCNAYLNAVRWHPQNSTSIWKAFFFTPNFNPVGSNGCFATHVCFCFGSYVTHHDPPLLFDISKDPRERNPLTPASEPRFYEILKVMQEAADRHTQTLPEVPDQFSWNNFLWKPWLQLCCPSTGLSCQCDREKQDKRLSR
Summary of the method: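 Purified recombinant human STS; fluorimetric assay with 4-methylumbelliferone sulfate as substrate. IC50 by nonlinear regression; mean of triplicate determinations.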

MCF7 [3] = assay: Stimulation of MCF-7 cell proliferation at 10 nM; type: functional, Homo sapiens
Summary of the method: as §1

[4] = biological target: T2, Estrogen receptor (Homo sapiens) (UniProt P03372)
T2 sequence (whole entry): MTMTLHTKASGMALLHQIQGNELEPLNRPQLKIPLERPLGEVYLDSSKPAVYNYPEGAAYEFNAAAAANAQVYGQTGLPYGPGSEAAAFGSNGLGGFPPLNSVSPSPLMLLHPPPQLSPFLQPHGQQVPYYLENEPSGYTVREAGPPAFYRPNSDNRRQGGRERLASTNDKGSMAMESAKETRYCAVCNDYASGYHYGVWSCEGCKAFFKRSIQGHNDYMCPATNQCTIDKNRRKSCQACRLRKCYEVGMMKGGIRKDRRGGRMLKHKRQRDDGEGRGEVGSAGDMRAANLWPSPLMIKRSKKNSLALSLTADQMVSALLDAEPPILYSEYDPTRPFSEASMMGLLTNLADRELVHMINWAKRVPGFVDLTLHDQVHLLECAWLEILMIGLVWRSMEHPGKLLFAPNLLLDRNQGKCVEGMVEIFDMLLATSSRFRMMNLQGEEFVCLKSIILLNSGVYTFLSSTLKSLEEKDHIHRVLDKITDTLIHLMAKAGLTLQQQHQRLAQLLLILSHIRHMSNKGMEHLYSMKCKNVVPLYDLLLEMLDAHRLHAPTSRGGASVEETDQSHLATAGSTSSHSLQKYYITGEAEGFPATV

MCF7 [5] = assay: Stimulation of MCF-7 cell proliferation at 1000 nM; type: functional, Homo sapiens
Summary of the method: as §1

[6] = biological target: Estrogen receptor beta (Homo sapiens) (UniProt Q92731); assay: Affinity of sulfamate compound for human estrogen receptor beta
Summary of the method: (§2)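 Fluorescence polarization competition with purified human ER; ER-α final 13 nM or ER-β final 10 nM, fluorescein-estradiol tracer 1 nM final. Compounds from DMSO or ethanol stocks, 0.5% (v/v) final solvent; room temperature 2–2.5 h; triplicate wells. Four-parameter logistic fit; ED50 = concentration giving polarization midway between +tracer/+ER and +tracer/−ER controls. Tested up to solubility limit.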

[7] = biological target: T2, Estrogen receptor (Homo sapiens); assay: Affinity of sulfamate compound for human estrogen receptor alpha
Summary of the method: as §2

Estrogen receptor beta (Homo sapiens), sequence (Q92731 whole entry): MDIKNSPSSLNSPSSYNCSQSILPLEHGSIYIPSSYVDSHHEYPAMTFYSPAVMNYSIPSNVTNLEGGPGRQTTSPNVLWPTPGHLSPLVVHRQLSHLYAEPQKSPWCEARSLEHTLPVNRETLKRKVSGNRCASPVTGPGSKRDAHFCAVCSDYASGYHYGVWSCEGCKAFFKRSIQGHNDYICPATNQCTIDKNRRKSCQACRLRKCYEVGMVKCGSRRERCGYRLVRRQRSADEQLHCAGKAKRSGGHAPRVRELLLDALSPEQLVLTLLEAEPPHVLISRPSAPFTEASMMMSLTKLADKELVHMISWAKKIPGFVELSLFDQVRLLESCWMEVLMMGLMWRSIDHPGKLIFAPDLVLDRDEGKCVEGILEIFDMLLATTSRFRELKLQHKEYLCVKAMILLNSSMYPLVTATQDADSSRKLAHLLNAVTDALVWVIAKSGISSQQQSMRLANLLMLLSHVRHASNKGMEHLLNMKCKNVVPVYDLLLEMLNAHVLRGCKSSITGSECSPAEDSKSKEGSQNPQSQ

Structure (SMILES)	ED50 [1]	IC50 (Steryl-sulfatase)	ED50 [4]	ED50 [6]	ED50 [7]	Stimulation (MCF7 [2])	Stimulation (MCF7 [3])	Stimulation (MCF7 [5])
NS(=O)(=O)Oc1ccc2oc(C34CC5CC(CC(C5)C3)C4)cc(=O)c2c1	> 30 µM	5.6 nM	> 30 µM			88%	71%	116%
O=c1cc(C2CCCCCCCCCCC2)oc2ccc(O)cc12	1.5 µM		0.8 µM					
NS(=O)(=O)Oc1ccc2sc(C34CC5CC(CC(C5)C3)C4)cc(=O)c2c1	18 µM		4.8 µM			99%	78%	120%
C[C@]12CC[C@@H]3c4ccc(O)cc4CC[C@H]3[C@@H]1CC[C@@H]2O [ESTRADIOL]	0.011 µM						400%	
CC1(C)C(c2cc(=O)c3cc(O)ccc3o2)C1(C)C	2.6 µM		0.9 µM					
CCCCCCCCC(C)(C)c1cc(=O)c2cc(O)ccc2o1	> 100 µM		> 100 µM					
CC1(C)C(c2cc(=O)c3cc(OS(N)(=O)=O)ccc3o2)C1(C)C	47 µM		30 µM			85%	52%	120%
C[C@]12CC[C@@H]3c4ccc(OS(N)(=O)=O)cc4CCC3[C@@H]1CCC2=O (single isomer, unassigned) [EMATE]				3.7 µM	2.6 µM	112%	97%	123%
NS(=O)(=O)Oc1ccc2oc(C3CCCCCCCCCCC3)cc(=O)c2c1	> 30 µM		> 10 µM			72%	48%	118%
NS(=O)(=O)Oc1ccc2c(c1)C(=O)CC(C13CC4CC(CC(C4)C1)C3)O2 (stereo unspecified)	14 µM		13 µM			90%	79%	130%
CCCCCCCCCc1cc(=O)c2cc(OS(N)(=O)=O)ccc2o1	> 100 µM		> 50 µM			0%	0%	0%
CCCCCCCCCc1cc(=O)c2cc(O)ccc2o1	> 100 µM		> 100 µM					
O=C1CC(C23CC4CC(CC(C4)C2)C3)Oc2ccc(O)cc21 (stereo unspecified)	0.035 µM		0.1 µM					

The next lines start with results.

ED50 [1]	IC50 (Steryl-sulfatase)	ED50 [4]	ED50 [6]	ED50 [7]	Structure (SMILES)	Stimulation (MCF7 [2])	Stimulation (MCF7 [3])	Stimulation (MCF7 [5])
> 100 µM		> 30 µM			CCCCCCCCC(C)(C)c1cc(=O)c2cc(OS(N)(=O)=O)ccc2o1	0%	0%	0%
1.4 µM		1.5 µM			O=c1cc(C23CC4CC(CC(C4)C2)C3)oc2ccc(O)cc12			
			> 100 µM	> 100 µM	NS(=O)(=O)Oc1ccc2oc(CCc3ccccc3)cc(=O)c2c1	33%	16%	45%
> 100 µM		> 100 µM			CC(C)(C)c1cc(=O)c2cc(OS(N)(=O)=O)ccc2o1	45%	12%	100%
69 µM		64 µM			CC(C)(C)c1cc(=O)c2cc(O)ccc2o1			
> 100 µM		> 100 µM			CCCCCC12CCC(CC1)C(c1cc(=O)c3cc(O)ccc3o1)C2 (stereo unspecified)			
0.48 µM		0.21 µM			O=c1cc(C23CC4CC(CC(C4)C2)C3)sc2ccc(O)cc12			
